The list is not random: actives were taken first. Their share in the collection is about 1.4%.
Avidin fluor: green autofluorescence of compounds with avidin beads – biophysical, 488/530 nm, flow cytometry, artefact control, profiling panel; compound fluorescence 488/530 nm; hits give high values; fluorescence (KMESF) at 10 µM; 0.38% of 220,000 active; in the data active = fluorescence above about 47
PMI act satM6P: human PMI activators, high substrate, primary screen, biochemical, fluorescence intensity, near-saturating mannose 6-phosphate | 0.34% of 190,000 active | coupled PMI enzyme assay, resazurin fluorescence, 20 min; hits give high values; 1 = untreated enzyme, 0 = substrate-free blank | activation factor at 20 µM | Mannose-6-phosphate isomerase (Homo sapiens), P34949;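 active = activation factor of 2 or more at 20 µM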
Target sequence (P34949 whole entry, looked up): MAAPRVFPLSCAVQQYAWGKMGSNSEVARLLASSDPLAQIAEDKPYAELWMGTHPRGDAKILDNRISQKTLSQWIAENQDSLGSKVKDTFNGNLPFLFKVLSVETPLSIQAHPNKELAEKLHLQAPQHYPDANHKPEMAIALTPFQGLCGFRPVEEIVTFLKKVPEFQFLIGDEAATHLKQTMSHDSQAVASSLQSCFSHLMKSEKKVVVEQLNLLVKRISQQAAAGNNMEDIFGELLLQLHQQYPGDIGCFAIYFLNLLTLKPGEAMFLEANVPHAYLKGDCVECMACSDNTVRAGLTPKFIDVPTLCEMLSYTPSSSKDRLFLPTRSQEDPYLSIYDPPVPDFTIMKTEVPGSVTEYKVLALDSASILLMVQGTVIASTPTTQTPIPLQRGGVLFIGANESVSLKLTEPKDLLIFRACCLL
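Material: human phosphomannose isomerase with PGI, G6PDH, diaphorase coupling enzymes; amount: PMI at 15 ng/mL final; also added: Mannose-6-phosphate 1.0 mM (near-saturating) plus 0.22 mM NADP+; incubation: enzyme reaction with compound 20 min at room temperature; signal: resorufin fluorescence (Ex 544/Em 590 nm) from resazurin via diaphorase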
p47phox inh: p47phox/p22phox peptide binding inhibitors, primary screen, biochemical, uHTS, NADPH oxidase regulatory subunit; Neutrophil cytosol factor 1 (Homo sapiens), P14598; fluorescence polarization, 2 h; inhibition, % at 24.7 µM; 0.53% of 220,000 active; AID 1274, 2008;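 active = inhibition above about 30%, limit read from the data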
PMI activator: activators of human PMI, primary screen, biochemical, fluorescence intensity, near-Km mannose 6-phosphate; activation factor at 20 µM; 0.005% of 190,000 active; purified human PMI, coupled resazurin fluorescence, 20 min; hits give high values; 1 = vehicle control, 0 substrate-free wells; Mannose-6-phosphate isomerase (Homo sapiens), P34949;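 active = activation factor of 2 or more at 20 µM, relative to plate controls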
Diaph act CS: compounds boosting diaphorase resazurin reduction – biochemical, uHTS, resorufin fluorescence, counter-screen for diaphorase-coupled primary assays, primary screen. Diaphorase/resazurin coupled assay, 16 min; hits give high values; 1 = vehicle wells, 0 = NADH-free wells. activation factor at 20 µM. 0.005% of 190,000 active;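 active = diaphorase activity raised at least twofold by the compound at 20 µM; inactive = activation factor below 2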
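Test system: Clostridium kluyveri diaphorase, purified enzyme; input: enzyme 0.07 U/mL final; buffer or medium: 50 mM HEPES pH 7.4 with 4.542 mM MgCl2, 0.005% Tween 20; also added: 0.114 mM NADH and 0.1 mM resazurin, final amounts; schedule: 16 min enzyme reaction, ambient temperature; technique: fluorescence of resorufin, 544 nm excitation, 590 nm emission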
GSH fluor: compound fluorescence on glutathione beads, profiling panel, artefact control, biophysical, 488/530 nm, flow cytometry; GSH beads flow cytometry, compound fluorescence 488/530 nm; hits give high values; 0.25% of 190,000 active; fluorescence (KMESF) at 10 µM; in the data active = fluorescence above about 89;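 also: glutathione beads carrying GST-tagged Bcl family fusion proteins plus one bare bead set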
Of the large screens only hits and unclear results are named; the others gave an inactive call.

CCC(=O)Nc1cc(-c2cc3ccccc3oc2=O)ccc1OC	none
CCOC(=O)C(C)On1c(-c2ccc(Cl)cc2)nc2ccc([N+](=O)[O-])cc21 (centres undefined)	PMI act satM6P 2
Cc1nnc(NC(=O)NCN2C(=O)C3C4C=CC(C4)C3C2=O)s1 (centres undefined)	none
CCN(CC)S(=O)(=O)C1CCS(=O)(=O)C1 (centres undefined)	GSH fluor 242
CCN(CC)S(=O)(=O)c1cccc(-c2nnc(SCC(=O)NC)n2CCc2ccccc2)c1	Avidin fluor 161
FC(F)(F)c1ccc2c(c1)NCC1CCCN21 (centres undefined)	p47phox inh 51.0
CN(C)CC(C)(C)CN=Cc1c(O)[nH]c2ccccc12	p47phox inh 88.2 (no result: PMI act satM6P, PMI activator, Diaph act CS, GSH fluor)
O=C(Cn1cc2c(n1)CCCCC2)NCc1ccccn1	p47phox inh 43.4
CNC(=O)c1c(Br)cnn1-c1ccc(C)cc1	none
O=C(Nc1nnc(-c2ccc3c(c2)CCCC3)o1)c1ccccc1	none
N#C/C(=C(/O)c1ccc(-c2cccc([N+](=O)[O-])c2)o1)c1nc2ccccc2s1	none (no result: Avidin fluor)
CCC(C)NC(=O)C1c2cc(OC)c(OC)cc2C(=O)N(C)C1c1ccc(OC)cc1 (centres undefined)	none
O=Nc1ccc(NOC(=O)c2ccccc2Br)cc1	none
Cc1cccc(OC2CCN(Cc3nc(CC4CC4)no3)CC2)c1	none
CCCCOc1ccc(C2CC(=O)NC2=O)cc1 (centres undefined)	Avidin fluor 79
O=C(O)C1CCCCC1C(=O)NCCCn1ccnc1 (centres undefined)	p47phox inh 36.3
CCCCCCCCCC[n+]1cccc2c3ccccc3ccc21	p47phox inh 50
CC(CN(C)Cc1ccccc1)OC(=O)c1cccc(F)c1 (centres undefined)	PMI act satM6P 2.4
O=S(=O)(N1CCCCC1)N1CCN(c2ccccc2F)CC1	Avidin fluor 70
O=C(NCCc1nc2ccccc2[nH]1)/C(=C/c1ccc2c(c1)OCO2)NC(=O)c1ccc(Cl)cc1Cl	none
CCn1cnc2sc(C(=O)N3CCN(Cc4ccc5c(c4)OCO5)CC3)c(C)c2c1=O	p47phox inh 85
O=C(O)C/C=C(/NC(=O)OCc1ccccc1)C(=O)OCc1ccccc1	PMI act satM6P 2.8
Cc1ccc(/C(N)=N/OC(=O)c2cccs2)cc1	none
COCC(=O)NC1(c2nnnn2CCOC(=O)Nc2ccc(Cl)cc2)CCCCC1	Avidin fluor 68
CC(=O)N1C=Cc2c(c(C)c3c([nH]c4ccccc43)c2C)C1	p47phox inh 77 (no result: PMI act satM6P, PMI activator, Diaph act CS, GSH fluor)
C/C(=N/Nc1ccc(C)cc1)C1(C)N(O)C(C)(C)C(c2ccco2)=[N+]1[O-] (centres undefined)	PMI act satM6P 2.7
Cc1cc(C)c2c(N)c(C(=O)N3CCCCCC3)sc2n1	PMI act satM6P 2.3
COC(=O)CSc1nsc(SCC(=O)OC)c1C#N	Avidin fluor 52
Cc1cc(-c2ccccc2)nc(N(C)N)c1S(C)(=O)=O	none
Cc1cc(C2N=C(N)Nc3nc4ccccc4n32)c(C)n1-c1ccccc1Cl (centres undefined)	p47phox inh 41.0
Cn1nc(CC(=O)N2CCN(c3ccccc3)CC2)c2ccccc2c1=O	none
CCCC(CCC)C(=O)Nc1ccc2c(c1)N(C(=O)CN1CCN(C)CC1)c1ccccc1CC2	none
O=C(O)c1csc(-c2ccc(Cl)cc2)n1	p47phox inh 65.0
COc1ccc(N(C(C)C(=O)N/N=C(\C)C(C)(C)C)S(C)(=O)=O)cc1 (centres undefined)	none
COc1ccc2nc(NC(=O)CS(=O)(=O)Cc3ccccc3)sc2c1	none
COc1cc2c(cc1OC)C(c1ccc(-c3cc(Cl)ccc3Cl)o1)=NCC2	p47phox inh 50.8
CC1(C)C(c2ccco2)=[N+]([O-])C2(CCCCC2=O)N1O (centres undefined)	none
O=C(C1=C[C@@H]2[C@H]3C(=O)N(c4ccccc4)C(=O)[C@H]3[C@@H](C(=O)c3ccc(Cl)cc3)N2C=C1)c1ccccc1	none
O=[N+]([O-])c1cccc(-c2cc3cccc[n+]3cc2-c2cccc([N+](=O)[O-])c2)c1	none
CCOC(=O)C1CCN(C(=O)COC(=O)c2cccc(F)c2)CC1	none
CCOC(=O)N=Nc1c(O)n(C)c2ccccc12	Avidin fluor 121
CC(C)CN(CC(C)C)c1nnc(NC(=O)Cn2c(=O)oc3ccccc32)s1	none
COc1ccccc1-c1nn2c(=O)cc(C)nc2s1	GSH fluor 254
CSc1nc(S(=O)(=O)c2ccccc2)c(Cl)s1	none
CC(C)(C)C1(C)OC(=O)C(=Cc2ccc(OCC(=O)Nc3ccccc3)cc2)C(=O)O1 (centres undefined)	none
O=C(COC(=O)c1cccc(S(=O)(=O)NCc2ccccc2)c1)c1ccccc1	none
Clc1ccc(/C=N/Nc2nn[nH]n2)cc1	GSH fluor 144
CCCCSc1nc2c(cnn2-c2ccccc2)c(=O)n1N	Avidin fluor 61
CCOc1ccccc1OCCOCCN1CCN(Cc2ccccc2)CC1	p47phox inh 40
N#Cc1c(NC(=O)CSc2nc3c(c(C(F)(F)F)n2)CCc2ccccc2-3)sc2c1CCCC2	none
Cc1onc(-c2c(Cl)cccc2Cl)c1NC(=O)NC1CCSC1 (centres undefined)	none (no result: PMI act satM6P, PMI activator, Diaph act CS, GSH fluor)
CCN(CC)C(=O)C(=O)c1cccn1-c1c(Cl)cccc1C#N	Avidin fluor 109
CC(C)CCN1CCN(C2CSCCSC2)CC1CCO (centres undefined)	p47phox inh 41.6
O=C1c2ccccc2C(=O)N1CCc1nc(-c2cccnc2)no1	none
O=C(O)CC1SC(=Nc2ccccc2)N(c2ccccc2)C1=O (centres undefined)	none
O=C(C1CCN(S(=O)(=O)N2CCC3(CC2)OCCO3)CC1)N1CCC(Cc2ccccc2)CC1	Avidin fluor 233
COCCCNCCCCOc1ccc(Br)cc1C	p47phox inh 41.1
COc1ccc(OCCC(=O)NCC23CC4CC(CC(C4)C2)C3)cc1	none
O=c1[nH]c(=S)[nH]c(O)c1N=Nc1ccc(-c2ccccc2)cc1[N+](=O)[O-]	p47phox inh 70
Cc1cccc(SC2CCN(Cc3nc(CC4CC4)no3)CC2)c1	p47phox inh 41
CN1CCN(C2=C(Cl)C(=O)C(c3cnc(N4CCCCC4)s3)=C(Cl)C2=O)CC1	p47phox inh 48

Compound activity: PubChem BioAssay, several laboratories
